ChEMBL document CHEMBL4765234 (J Med Chem, 2016)
pEC50, pIC50, pKd: −log10 of the molar value. Active and inactive are the calls of the source. The rule behind the calls is not given here.

Assays:
[1] = biological target: T1, Free fatty acid receptor 1 (Homo sapiens, UniProt O14842); assay: Agonist activity at human recombinant full length GPR40 overexpressed in human HEK293 cells assessed as increase in intracellular calcium level measured over 3 mins by calcium 4 dye based FLIPR assay; type: functional, cell-based
Summary of the method: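 HEK293 cells overexpressing hGPR40 (25K/well) were cultured overnight in DMEM/F12 with 0.2% FBS and geneticin. Compound was tested at 40 μM–0.1 nM final (20-point, 1% DMSO), and FLIPR fluorescence was read over 3 min.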

[2] = biological target: Free fatty acid receptor 1 (Mus musculus, UniProt Q76JU9); assay: Agonist activity at Prolink-tagged mouse GPR40 fused with EA-tagged beta-arrestin expressed in human U2OS cells assessed as induction of beta-arrestin recruitment measured after 90 mins by beta-galactosidase based PathHunter assay; type: cell-based
Summary of the method: (§1)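 PathHunter β-gal complementation. Cells were incubated overnight at 5000/well in medium with 1% heat-inactivated FBS. Compound was added as a 20-point 2-fold series from a top final of 100 μM (1% DMSO) for 90 min at 37 °C, followed by detection reagents and chemiluminescence read after 1 h at rt.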

[3] = biological target: Free fatty acid receptor 1 (Mus musculus) (UniProt Q76JU9); assay: Agonist activity at Prolink-tagged mouse GPR40 fused with EA-tagged beta-arrestin expressed in human U2OS cells assessed as induction of beta-arrestin recruitment measured after 90 mins by beta-galactosidase based PathHunter assay relative to control; type: cell-based; details: filed as agonist; summary of the method: as §1
[4] = biological target: Free fatty acid receptor 1 (Rattus norvegicus, UniProt Q8K3T4); assay: Agonist activity at Prolink-tagged rat GPR40 fused with EA-tagged beta-arrestin expressed in human U2OS cells assessed as induction of beta-arrestin recruitment measured after 90 mins by beta-galactosidase based PathHunter assay; type: cell-based; summary of the method: as §1
[5] = biological target: T1, Free fatty acid receptor 1; assay: Agonist activity at human recombinant full length GPR40 overexpressed in human HEK293 cells assessed as increase in inositol phosphate accumulation in presence of terbium cryptate-labeled anti IP1/d2-labelled IP1 measured after 120 mins by HTRF assay relative to AMG837; type: functional, cell-based; details: filed as agonist
Summary of the method: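 HEK293 hGPR40 cells (20K/well) were cultured overnight, washed, and held in IP1 stimulation buffer. IP-1 was measured by competitive HTRF immunoassay with terbium cryptate anti-IP1 mAb and d2-labelled IP1.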

[6] = biological target: T1, Free fatty acid receptor 1; assay: Displacement of [3H]-(S)-2-(6-((2',6'-dimethyl-4'-(3-(methylsulfonyl)propoxy)biphenyl-3-yl)methoxy)-2,3-dihydrobenzofuran-3-yl)acetic acid from human recombinant full-length GPR40 expressed in human HEK293 cell membrane assessed as dissociation constant measured after 2 hrs by radioligand competitive assay; type: cell membranes
[7] = biological target: T2, Peroxisome proliferator-activated receptor gamma (Homo sapiens) (UniProt P37231); assay: Displacement of [3H]-[…] from PPARgamma (unknown origin) expressed in baculovirus infected Sf9 insect cells upto 30 uM measured after 10 hrs by microbeta scintillation counting analysis; details: dose microM <=30, time 10.0 hrs
T2 sequence (whole entry): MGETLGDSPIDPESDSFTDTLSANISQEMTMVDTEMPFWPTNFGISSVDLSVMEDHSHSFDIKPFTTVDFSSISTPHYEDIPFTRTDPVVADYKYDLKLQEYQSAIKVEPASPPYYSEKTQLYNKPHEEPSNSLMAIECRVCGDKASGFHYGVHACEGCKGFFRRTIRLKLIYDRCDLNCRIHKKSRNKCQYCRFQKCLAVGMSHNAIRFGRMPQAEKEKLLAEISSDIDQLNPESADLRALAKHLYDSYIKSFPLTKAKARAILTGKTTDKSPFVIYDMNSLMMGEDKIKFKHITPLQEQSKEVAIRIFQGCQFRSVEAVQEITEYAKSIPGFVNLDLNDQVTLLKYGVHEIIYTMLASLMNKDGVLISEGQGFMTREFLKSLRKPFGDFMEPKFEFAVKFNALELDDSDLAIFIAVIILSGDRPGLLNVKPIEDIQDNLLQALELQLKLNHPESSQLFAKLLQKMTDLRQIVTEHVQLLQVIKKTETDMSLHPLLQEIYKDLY
Summary of the method: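 Scintillation proximity assay. Sf9 lysates with baculovirus-expressed PPARα (0.3 μg), PPARδ (0.5 μg) or PPARγ (1.25 μg), each with RXRα, were bound via biotinylated DR2 oligo (0.126 nM) to streptavidin yttrium silicate beads. Buffer was HEPES pH 7.8 with KCl, MgCl2, DTT, CHAPS, 14% glycerol and salmon sperm DNA. A 3H reference agonist ligand was used, with 11 compound concentrations, for 10 h. Nonspecific binding was defined with 10000 nM unlabeled reference. Ki was derived from IC50.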

[8] = biological target: Voltage-gated inwardly rectifying potassium channel KCNH2 (Homo sapiens, UniProt Q12809); assay: Inhibition of human ERG
[9] = Drug metabolism in rat hepatocytes assessed as glucuronidation by LC-MS/MS analysis; type: ADME, cell-based, Hepatocyte
[10] = Drug metabolism in dog hepatocytes assessed as glucuronidation by LC-MS/MS analysis; type: ADME, cell-based, Canis lupus familiaris, Hepatocyte
[11] = biological target: T3, Peroxisome proliferator-activated receptor delta (Homo sapiens) (UniProt Q03181); assay: Agonist activity at human Gal4-fused PPARdelta LBD expressed in African green monkey CV1 cells cotransfected with pRL-SV40 plasmid assessed as maximum efficacy measured after 24 hrs by luciferase reporter gene assay relative to control; type: cell-based; details: CV-1
T3 sequence (whole entry): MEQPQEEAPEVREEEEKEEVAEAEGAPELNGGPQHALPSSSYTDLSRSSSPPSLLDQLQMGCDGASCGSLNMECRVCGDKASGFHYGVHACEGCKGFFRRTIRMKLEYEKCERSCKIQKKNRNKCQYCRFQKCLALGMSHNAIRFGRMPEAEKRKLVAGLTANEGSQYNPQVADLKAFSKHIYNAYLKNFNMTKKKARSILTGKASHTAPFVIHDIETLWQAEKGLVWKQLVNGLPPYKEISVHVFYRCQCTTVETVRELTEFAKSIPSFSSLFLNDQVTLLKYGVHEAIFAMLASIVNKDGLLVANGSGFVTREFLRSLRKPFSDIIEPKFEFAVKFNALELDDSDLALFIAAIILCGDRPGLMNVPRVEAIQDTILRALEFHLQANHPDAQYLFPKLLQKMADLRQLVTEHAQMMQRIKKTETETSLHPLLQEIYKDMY
Summary of the method: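 CV1 African green monkey kidney cells were cotransfected, in DMEM with 5% charcoal-stripped FBS, with two plasmids: an SV40-driven Gal4 DBD–PPARα or PPARδ LBD hybrid, and a 5×Gal4-element firefly luciferase reporter. Cells were replated at 15000/well for 4 h, then exposed to 0.17 nM–10 μM in half-log steps for 24 h. Luciferase was read, normalized to maximum from 10 μM reference agonist, and fit by a 4-parameter model.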

[12] = Metabolic stability in human liver microsomes assessed as compound hydrolysis incubated for 30 mins by LC-MS/MS analysis; type: ADME, Microsome; details: read-out: Drug degradation
Summary of the method: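 Incubated 30 min with mouse or human liver microsomes. Stability reported as % metabolized.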

[13] = Clearance in mouse liver microsomes by LC-MS/MS analysis; type: ADME, Microsome
[14] = Clearance in mouse hepatocytes by LC-MS/MS analysis; type: ADME, cell-based, Hepatocyte
Rattus norvegicus = assay: Hypoglycemic activity in Zucker fatty diabetes mellitus rat model assessed as reduction in blood glucose level administered orally for 21 days and measured at 10 to 60 mins post glucose challenge on day 21 by OGTT; type: functional, organism-based; details: dose 0.03-1 mg/kg, time 21.0 day

Chain of Free fatty acid receptor 1 (Mus musculus, UniProt Q76JU9) (Q76JU9 whole entry, the tested form may be a part): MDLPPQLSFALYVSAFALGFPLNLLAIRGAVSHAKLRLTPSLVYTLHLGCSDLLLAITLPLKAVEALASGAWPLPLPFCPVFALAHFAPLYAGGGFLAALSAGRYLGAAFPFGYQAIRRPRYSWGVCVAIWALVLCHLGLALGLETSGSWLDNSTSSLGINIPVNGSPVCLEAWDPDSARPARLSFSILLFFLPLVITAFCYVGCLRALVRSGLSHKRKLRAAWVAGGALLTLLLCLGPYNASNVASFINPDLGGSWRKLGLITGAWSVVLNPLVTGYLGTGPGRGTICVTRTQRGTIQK
Chain of Free fatty acid receptor 1 (Mus musculus) (Q76JU9 whole entry, the tested form may be a part): as above
Chain of Free fatty acid receptor 1 (Rattus norvegicus, UniProt Q8K3T4) (Q8K3T4 whole entry, the tested form may be a part): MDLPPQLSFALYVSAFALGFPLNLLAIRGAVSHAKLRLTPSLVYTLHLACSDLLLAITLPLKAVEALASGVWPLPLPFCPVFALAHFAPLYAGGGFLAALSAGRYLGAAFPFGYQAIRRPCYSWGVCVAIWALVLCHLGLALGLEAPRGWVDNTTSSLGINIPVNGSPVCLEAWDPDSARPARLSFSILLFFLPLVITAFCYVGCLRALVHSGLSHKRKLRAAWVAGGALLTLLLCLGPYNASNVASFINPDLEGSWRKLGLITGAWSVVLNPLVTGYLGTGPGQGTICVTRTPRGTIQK
Chain of Voltage-gated inwardly rectifying potassium channel KCNH2 (Q12809 whole entry): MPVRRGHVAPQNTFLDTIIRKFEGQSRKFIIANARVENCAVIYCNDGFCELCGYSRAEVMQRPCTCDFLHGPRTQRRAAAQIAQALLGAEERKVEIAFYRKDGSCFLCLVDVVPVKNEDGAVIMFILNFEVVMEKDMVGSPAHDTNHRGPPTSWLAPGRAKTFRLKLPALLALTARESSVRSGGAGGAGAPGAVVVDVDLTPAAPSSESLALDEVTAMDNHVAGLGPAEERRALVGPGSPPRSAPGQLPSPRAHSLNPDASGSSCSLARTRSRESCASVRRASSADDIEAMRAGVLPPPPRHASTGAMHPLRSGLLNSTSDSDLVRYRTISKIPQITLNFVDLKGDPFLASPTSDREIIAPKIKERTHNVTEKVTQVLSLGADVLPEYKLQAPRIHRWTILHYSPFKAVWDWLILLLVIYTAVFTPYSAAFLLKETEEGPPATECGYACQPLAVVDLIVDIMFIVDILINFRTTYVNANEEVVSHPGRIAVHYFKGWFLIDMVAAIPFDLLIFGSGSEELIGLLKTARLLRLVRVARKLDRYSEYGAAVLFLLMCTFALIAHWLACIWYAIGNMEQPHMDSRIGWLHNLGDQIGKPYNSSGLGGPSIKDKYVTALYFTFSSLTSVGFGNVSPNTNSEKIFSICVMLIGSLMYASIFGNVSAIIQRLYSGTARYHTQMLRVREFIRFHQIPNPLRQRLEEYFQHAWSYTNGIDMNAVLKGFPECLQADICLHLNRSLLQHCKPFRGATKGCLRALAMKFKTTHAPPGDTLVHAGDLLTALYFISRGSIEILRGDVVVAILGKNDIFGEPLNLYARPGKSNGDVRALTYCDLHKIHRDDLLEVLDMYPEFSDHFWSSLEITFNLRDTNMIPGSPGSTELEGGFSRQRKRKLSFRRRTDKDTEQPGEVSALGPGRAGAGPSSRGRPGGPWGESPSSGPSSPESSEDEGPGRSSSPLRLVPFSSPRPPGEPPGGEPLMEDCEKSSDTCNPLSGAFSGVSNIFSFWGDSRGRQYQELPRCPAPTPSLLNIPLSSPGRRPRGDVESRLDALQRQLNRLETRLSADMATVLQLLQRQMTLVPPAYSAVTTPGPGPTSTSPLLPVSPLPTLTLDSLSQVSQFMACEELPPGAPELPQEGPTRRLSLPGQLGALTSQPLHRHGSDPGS
T1 sequence (O14842 whole entry): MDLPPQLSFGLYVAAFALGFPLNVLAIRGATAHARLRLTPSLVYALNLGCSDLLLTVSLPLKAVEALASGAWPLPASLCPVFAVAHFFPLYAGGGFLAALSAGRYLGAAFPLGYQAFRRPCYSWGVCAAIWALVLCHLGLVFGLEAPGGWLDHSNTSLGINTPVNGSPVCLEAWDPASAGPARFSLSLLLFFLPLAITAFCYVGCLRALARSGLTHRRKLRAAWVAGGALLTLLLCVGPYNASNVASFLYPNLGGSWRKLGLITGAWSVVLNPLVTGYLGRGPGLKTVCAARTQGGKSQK

Structure (SMILES)	pEC50 [1]	pEC50 [2]	Emax [3]	pEC50 [4]	Emax [5]	pKd [6]	Activity [7]	pIC50 [8]	Drug metabolism [9]	Drug metabolism [10]	Emax [11]	metabolised at 0.5 h [12]	CLH [13]	CLH [14]	Activity (Rattus norvegicus)	pEC50 ([2]; u2os)
O=C(O)CCc1ccc(OCc2ccc(CN3CCC4(C=Cc5ccccc54)CC3)cc2)cc1F	6.74	7.49	127%	6.80	282%	7.24	inactive	–	–	–	–	–	–	–	–	–
O=C(O)C[C@@H](c1ccc(OCc2ccc3nc(-c4ccccc4)nn3c2)cc1)c1ccon1	7.85	5.42	98%	4.85	124%	7.43	inactive	–	–	–	–	–	–	–	–	–
CC#C[C@@H](CC(=O)O)c1ccc(OCc2ccc(CN3CCCc4cccc(OC)c43)s2)cc1	–	9.00	137%	8.52	–	–	–	< 5.00	Metabolite_Detected	Metabolite_Detected	1%	24%	0.022 h⁻¹	< 0.05 h⁻¹	Dose-dependent effect	–
CC#C[C@@H](CC(=O)O)c1ccc(OCc2ccc(CN3CCC4(C=Cc5ccccc54)CC3)cc2)cc1 [LY2881835]	–	–	133%	–	162%	8.60	inactive	< 5.00	Metabolite_Detected	Metabolite_Detected	5%	38%	0.131 h⁻¹	0.09 h⁻¹	Dose-dependent effect	9.07
CC#C[C@@H](CC(=O)O)c1ccc(OCc2ccc(CN3CCC4(CCc5ccccc54)CC3)s2)cc1	8.10	8.92	126%	8.77	132%	8.46	inactive	< 5.00	Metabolite_Detected	Metabolite_Detected	2%	44%	0.288 h⁻¹	0.1 h⁻¹	Dose-dependent effect	–
CC#C[C@@H](CC(=O)O)c1ccc(OCc2ccc(CN3CCC4(C=Cc5ccccc54)CC3)s2)cc1	7.92	9.34	119%	9.03	145%	8.70	inactive	–	Metabolite_Detected	Metabolite_Detected	–	–	–	–	–	–
CC#C[C@@H](CC(=O)O)c1ccc(OCc2ccc(CN3CCC4(CC3)CN(C)c3ccccc34)cc2)cc1	7.26	8.48	131%	8.26	268%	8.02	inactive	–	–	–	–	–	–	–	–	–
CC#C[C@@H](CC(=O)O)c1ccc(OCc2ccc(CN3CCC4(CCc5ccccc54)CC3)cc2)cc1	7.72	9.06	135%	8.89	249%	8.66	inactive	–	–	–	–	–	–	–	–	–
